Measured values reported in publication PMC7883397 (Cancer treatment and research communications, 2020).

How the values were obtained:
G361 melanoma cells = test: G361 melanoma cell proliferation; format: cell-based; conditions: Homo sapiens, G-361, read-out: IC50, inhibition of G361 cell proliferation
UACC-62-R cells = test: PLX4720-resistant UACC-62-R melanoma cell proliferation; format: cell-based, human
Method in brief: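 The PLX4720-resistant UACC-62-R line was derived by sustained culture in low-dose PLX4720. It was maintained in 20 μM PLX4720, with medium replenished twice weekly. Proliferation was tracked as IncuCyte confluence and IC50 was derived for resistant and wild-type cells.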

Compound | IC50 (G361 melanoma cells) | IC50 (UACC-62-R cells; Homo sapiens, read-out: IC50, inhibition of UACC-62-R cell proliferation) | resistance of UACC-62-R relative to UACC-62-WT cells (UACC-62-R cells; proliferation in presence of PLX4720)
C=CCc1ccc(O)c(-c2cc(CC=C)ccc2O)c1 [MGN, magnolol] | 38 µM |  | 
CCCS(=O)(=O)Nc1ccc(F)c(C(=O)c2c[nH]c3ncc(Cl)cc23)c1F [PLX4720] |  | 26.2 µM | approximately six times more resistant
